Experimental data from different studies.
Compare with care: the assays were run in different laboratories.
Target: Serine/threonine-protein kinase pim-1 (PIM1, Homo sapiens, UniProt P11309)

| SMILES | assay | conditions | measurement | result |
| --- | --- | --- | --- | --- |
| N#CC1(c2ccccn2)CCN(Cc2cc(C(=O)O)c(=O)n3ccccc23)CC1 | cell-free assay, competition with immobilised ligand | 1 µM | remaining binding | 99% |
| CC(C)(C)c1cc(C=C(C#N)C#N)cc(Br)c1O | enzyme activity, inhibitor | 0.5 µM | remaining activity | 94.7% |
| COc1ncccc1-c1cnn2ccc(N3CCN(C(=O)OC(C)C)CC3)nc12 | binding, competition with immobilised ligand | 1 µM | remaining binding | 100% |
| Cc1nn(C)cc1-c1nc2c(N3CCN(Cc4ccc(Cl)cc4)CC3)c(Cl)cnc2[nH]1 | binding, competition with immobilised ligand | 1 µM | remaining binding | 100% |
| Cn1cc(-c2cc(F)cc(N3CCn4c(cc5c4CCCC5)C3=O)c2CO)cc(Nc2ccc(N3CCN(C4COC4)CC3)cn2)c1=O | enzyme activity, inhibitor | 0.1 µM | inhibition | 11% |
| O=c1[nH]c2ccccc2n1C1CCN(Cc2ccc(-c3[nH]c4cc5ncnc5cc4nc3-c3ccccc3)cc2)CC1 | cell-free assay | 0.5 µM | remaining signal | 106% |
| Cn1cncc1[C@@](O)(COc1ccc(C#N)cc1-c1ccc(OC(F)(F)F)cc1)c1ccc(C#N)cc1 | cell-free assay, competition with immobilised ligand | 1 µM | remaining binding | 100% |
| Cn1cc(-c2cccc(N3CCc4c(sc5c4CC(C)(C)C5)C3=O)c2CO)cc(Nc2ccncn2)c1=O | enzyme activity, inhibitor | 1 µM | inhibition | 2% |
